ChEMBL document CHEMBL3580561, “Mitigation of Acetylcholine Esterase Activity in the 1,7-Diazacarbazole Series of Inhibitors of Checkpoint Kinase 1” (J Med Chem, 2015)

Key:
HT-29 [1] = assay: Cytotoxicity against human HT-29 cells after 72 hrs by CellTiter-Glo luminescent assay; assay type: functional; conditions: HT-29, 72 h
In short: (§1)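 HT-29 cells exposed 72 h to a range of gemcitabine concentrations, alone or combined with a range of ChK1 inhibitor concentrations. Viability read by CellTiter-Glo luminescence. […] Synergy assessed by combination index or Bliss independence.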

[2] = Volume of distribution at steady state in CD1 mouse at 1 mg/kg, iv solution at pH 4.5; assay type: ADME, organism-based; conditions: in vivo, read-out: Vdss
[3] = Cmax in cynomolgus monkey at 2 mg/kg, po suspension at pH 6.5; assay type: ADME, organism-based, Macaca fascicularis; design: dose 2 mg/kg, route oral; conditions: in vivo
Acetylcholinesterase = Acetylcholinesterase (Homo sapiens, UniProt P22303); assay: Inhibition of human acetylcholine esterase by horseradish peroxidase-coupled fluorescence assay
Acetylcholinesterase, sequence (P22303 whole entry): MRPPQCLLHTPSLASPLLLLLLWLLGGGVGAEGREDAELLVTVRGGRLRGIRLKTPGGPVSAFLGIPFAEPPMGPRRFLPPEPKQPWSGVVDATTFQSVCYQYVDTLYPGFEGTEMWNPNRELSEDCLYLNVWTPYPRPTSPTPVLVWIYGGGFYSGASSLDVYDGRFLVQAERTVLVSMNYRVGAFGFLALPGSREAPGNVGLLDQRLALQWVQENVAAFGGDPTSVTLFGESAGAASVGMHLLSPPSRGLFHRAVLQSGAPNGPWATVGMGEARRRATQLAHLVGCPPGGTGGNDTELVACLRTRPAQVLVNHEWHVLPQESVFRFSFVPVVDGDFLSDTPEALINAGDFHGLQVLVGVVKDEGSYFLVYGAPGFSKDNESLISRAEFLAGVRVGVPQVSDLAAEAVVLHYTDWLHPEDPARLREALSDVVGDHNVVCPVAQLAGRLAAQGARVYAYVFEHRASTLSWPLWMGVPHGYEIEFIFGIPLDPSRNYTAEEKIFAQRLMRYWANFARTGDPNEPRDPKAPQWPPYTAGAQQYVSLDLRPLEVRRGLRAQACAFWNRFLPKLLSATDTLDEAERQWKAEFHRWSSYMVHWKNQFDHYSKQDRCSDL
In short: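 Human AChE at 0.006 U/ml, with 0.25 μM acetylcholine chloride, 0.06 U/ml choline oxidase, 0.05 U/ml horseradish peroxidase and 200 μM Amplex Red, in proprietary buffer with test compound. Incubated 30 min at 25 °C. Fluorescence read.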

[4] = AUC in Beagle dog at 2 mg/kg, po suspension at pH 6.5; assay type: ADME, organism-based, Canis lupus familiaris; conditions: in vivo
[5] = Volume of distribution at steady state in Beagle dog at 1 mg/kg, iv solution at pH 4.5; assay type: ADME, organism-based, Canis lupus familiaris; conditions: in vivo, read-out: Vdss
Mus musculus [6] = assay: Toxicity in human HT-29 cells xenografted in NCr nude mouse assessed as body weight change measured after five cycles with 120 mg/kg, ip gemcitabine at five day intervals at 50 mg/kg, po; assay type: organism-based; conditions: in vivo
In short: (§2)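 NCr nude mice aged 8–12 weeks were inoculated with 5×10^6 HT-29 cells in HEPES-buffered saline:Matrigel 50:50. At 125–250 mm³, tumors were split into volume-matched cohorts (n=5 or 10). Gemcitabine in saline was given i.p., and the inhibitor as an MCT suspension by oral gavage 24 h later. Tumor volume and body weight were monitored. %TGI was derived by linear mixed-effect modeling, with two-way ANOVA/Tukey for p-values.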

[7] = Clearance in Sprague-Dawley rat at 1 mg/kg, iv solution at pH 4.5; assay type: ADME, organism-based; conditions: in vivo
[8] = Oral bioavailability in Sprague-Dawley rat at 5 mg/kg suspension at pH 6.5; assay type: ADME, organism-based; conditions: in vivo
[9] = Plasma protein binding in cynomolgus monkey; assay type: ADME, cell-free, Macaca fascicularis; conditions: read-out: PPB (converted)
[10] = Plasma protein binding in Sprague-Dawley rat; assay type: ADME, cell-free; conditions: read-out: PPB (converted)
HT-29 [11] = assay: Cytotoxicity against human HT-29 cells assessed as 10-fold reduction of gemcitabine IC50 after 72 hrs by Isobologram assay; assay type: functional; conditions: HT-29, 72 h; in short: as §1
[12] = Clearance in CD1 mouse at 1 mg/kg, iv solution at pH 4.5; assay type: ADME, organism-based; conditions: in vivo
[13] = Cmax in CD1 mouse at 5 mg/kg, po suspension at pH 6.5; assay type: ADME, organism-based; design: dose 5 mg/kg, route oral; conditions: in vivo
[14] = Volume of distribution at steady state in Sprague-Dawley rat at 1 mg/kg, iv solution at pH 4.5; assay type: ADME, organism-based; conditions: in vivo, read-out: Vdss
[15] = Volume of distribution at steady state in cynomolgus monkey at 1 mg/kg, iv solution at pH 4.5; assay type: ADME, organism-based, Macaca fascicularis; conditions: in vivo, read-out: Vdss
[16] = Clearance in Beagle dog at 1 mg/kg, iv solution at pH 4.5; assay type: ADME, organism-based, Canis lupus familiaris; conditions: in vivo
[17] = Oral bioavailability in Beagle dog at 2 mg/kg suspension at pH 6.5; assay type: ADME, organism-based, Canis lupus familiaris; conditions: in vivo
[18] = Cmax in Beagle dog at 2 mg/kg, po suspension at pH 6.5; assay type: ADME, organism-based, Canis lupus familiaris; design: dose 2 mg/kg, route oral; conditions: in vivo
[19] = (§3) AUC in CD1 mouse at 5 mg/kg, po suspension at pH 6.5; assay type: ADME, organism-based; conditions: CD1, mouse, in vivo, 5 mg/kg, pH 6.5
HT-29 [20] = assay: Potentiation of 60 mg/kg gemcitabine-induced anticancer activity in human HT-29 cells xenografted in po treated mouse assessed as increase in gammaH2AX by Western blot analysis; assay type: functional, organism-based
In short: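 HT-29 xenograft mice (n=4 per randomized group) got gemcitabine 60 mg/kg or saline. After 24 h they received an oral inhibitor dose in MCT (0.5% methylcellulose/0.2% Tween 80) or vehicle. Tumors were excised 16 h later, flash-frozen and lysed. Western blots (25 μg/lane) were probed for pS139 H2AX and total H2AX with IR-dye detection. The γH2AX:total ratio is expressed as fold-change from the gemcitabine-only group mean.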

[21] = Cmax in Sprague-Dawley rat at 5 mg/kg, po suspension at pH 6.5; assay type: ADME, organism-based; design: dose 5 mg/kg, route oral; conditions: in vivo
[22] = Oral bioavailability in cynomolgus monkey at 2 mg/kg suspension at pH 6.5; assay type: ADME, organism-based, Macaca fascicularis; conditions: in vivo
[23] = target: T1, Serine/threonine-protein kinase Chk1 (Homo sapiens, UniProt O14757); assay: Inhibition of CHK1 in human HT29 cells assessed as phosphorylation of histone H3 after 24 hrs by checkpoint abrogation cellular assay; assay type: cell-based, HT-29
T1 sequence (O14757 whole entry): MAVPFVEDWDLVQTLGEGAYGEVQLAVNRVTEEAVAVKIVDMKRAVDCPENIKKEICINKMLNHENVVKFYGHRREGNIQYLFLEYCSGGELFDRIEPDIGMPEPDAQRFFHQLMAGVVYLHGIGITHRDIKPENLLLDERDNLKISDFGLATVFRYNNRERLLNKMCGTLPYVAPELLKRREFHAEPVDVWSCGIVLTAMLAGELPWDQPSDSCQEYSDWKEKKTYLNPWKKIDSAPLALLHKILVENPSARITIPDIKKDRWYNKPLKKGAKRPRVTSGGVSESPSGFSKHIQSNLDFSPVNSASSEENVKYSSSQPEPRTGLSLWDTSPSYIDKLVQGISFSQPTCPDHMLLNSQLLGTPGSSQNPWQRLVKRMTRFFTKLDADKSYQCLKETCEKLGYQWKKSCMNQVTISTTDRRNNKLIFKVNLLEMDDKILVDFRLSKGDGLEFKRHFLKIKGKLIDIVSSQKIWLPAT

[24] = Plasma protein binding in Beagle dog; assay type: ADME, cell-free, Canis lupus familiaris; conditions: read-out: PPB (converted)
HT-29 [25] = assay: Cytotoxicity against human HT-29 cells assessed as 10-fold reduction of gemcitabine IC50 after 72 hrs by Isobologram assay relative to untreated control; assay type: functional
In short: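 HT-29 cells exposed 72 h to a range of gemcitabine hydrochloride concentrations, alone or combined with varying ChK1 inhibitor concentrations. Viability read by CellTiter-Glo luminescence. […] Synergy judged by combination index or Bliss independence analysis.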

[26] = AUC in cynomolgus monkey at 2 mg/kg, po suspension at pH 6.5; assay type: ADME, organism-based, Macaca fascicularis; conditions: in vivo
[27] = Plasma protein binding in CD1 mouse; assay type: ADME, cell-free; conditions: read-out: PPB (converted)
HT-29 [28] = assay: Potentiation of gemcitabine-induced anticancer activity in human HT-29 cells xenografted in po treated NCr nude mouse assessed as reduction in tumor volume measured after five cycles with 120 mg/kg, ip gemcitabine at five day intervals; assay type: functional, organism-based; in short: as §2
[29] = target: T1, Serine/threonine-protein kinase Chk1; assay: Inhibition of human recombinant Chk1 using biotinylated AKT substrate after 30 mins by Alphascreen biochemical assay
[30] = AUC in Sprague-Dawley rat at 5 mg/kg, po suspension at pH 6.5; assay type: ADME, organism-based; conditions: in vivo
[31] = (§4) Oral bioavailability in CD1 mouse at 5 mg/kg suspension at pH 6.5; assay type: ADME, organism-based; conditions: CD1, mouse, in vivo, 5 mg/kg, pH 6.5
[32] = Clearance in cynomolgus monkey at 1 mg/kg, iv solution at pH 4.5; assay type: ADME, organism-based, Macaca fascicularis; conditions: in vivo
Mus musculus [33] = assay: Toxicity in human HT-29 cells xenografted in NCr nude mouse assessed as body weight change measured after four cycles with 60 mg/kg, ip gemcitabine at four day intervals at 50 mg/kg, po; assay type: organism-based; conditions: in vivo; in short: as §2
HT-29 [34] = assay: Potentiation of gemcitabine-induced anticancer activity in human HT-29 cells xenografted in po treated NCr nude mouse assessed as reduction in tumor volume measured after four cycles with 60 mg/kg, ip gemcitabine at four day intervals; assay type: functional, organism-based; in short: as §2
Mus musculus [35] = assay: as §3; assay type: ADME, organism-based; conditions: mouse, in vivo, pH 6.5, 5 mg/kg
HT-29 [36] = assay: Potentiation of gemcitabine-induced anticancer activity in human HT-29 cells xenografted in NCr nude mouse assessed as reduction in tumor volume measured after four cycles with 60 mg/kg, ip gemcitabine at four day intervals at 50 mg/kg, po; assay type: functional; design: scale not given: the % may be the effect or the level left
In short: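 NCr nude mice, 8–12 weeks old, inoculated with 5×10^6 HT-29 cells in HEPES-buffered saline:Matrigel 50:50. Volume-matched cohorts formed at 125–250 mm³. Gemcitabine 60 mg/kg given i.p. in saline. Inhibitor given orally in 0.5% methylcellulose/0.2% Tween 80 suspension 24 h later. Four cycles at four-day intervals. Tumor volume monitored. %TGI by linear mixed-effect modeling; two-way ANOVA with Tukey test.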

Mus musculus [37] = assay: as §4; assay type: ADME, organism-based; conditions: mouse, in vivo, pH 6.5, 5 mg/kg

Row | SMILES | GI50 (HT-29 [1]) | Vd [2] | Cmax [3] | IC50 (Acetylcholinesterase) | AUC [4] | Vd [5] | clearance [7] | bioavailability [8] | fraction unbound [9] | fraction unbound [10] | EC10 (HT-29 [11]) | Cmax [13] | Vd [14] | Vd [15] | clearance [16] | bioavailability [17] | Cmax [18] | Activity (HT-29 [20]) | Cmax [21] | bioavailability [22] | other results
1 | N#Cc1cc2c(cn1)[nH]c1ncc(-c3ccc(CN4CCCCC4)cc3)cc12 | 8700 nM | 6.57 L/kg | 44 nM | 333 nM | 0.101 µM·h | 23.4 L/kg | 24.7 mL/min/kg | 67.4% | 0.117 | 0.047 | 10 nM | 386 nM | 6.35 L/kg | 25.7 L/kg | 118 mL/min/kg | 13.1% | 21 nM | Dose-dependent effect | 520 nM | 43.8% | Activity (Mus musculus [6]): Non-toxic; clearance [12]: 55.8 mL/min/kg; AUC [19]: 2.68 µM·h; EC50 [23]: 53.2 nM; fraction unbound [24]: 0.132; fold change (FC) (HT-29 [25]): 870; AUC [26]: 0.869 µM·h; fraction unbound [27]: 0.05; Activity (HT-29 [28]): Dose-dependent effect; IC50 [29]: 1 nM; AUC [30]: 6.19 µM·h; bioavailability [31]: 86.5%; clearance [32]: 45.8 mL/min/kg
2 | N#Cc1cc2c(cn1)[nH]c1ncc(-c3ccc(CN4CCC5(CC4)COC5)cc3)cc12 | > 2500 nM | 7.33 L/kg | 86 nM | 2420 nM | 3.51 µM·h | 9.63 L/kg | 27.5 mL/min/kg | 116% | 0.049 | 0.025 | 16 nM | 191 nM | 7.55 L/kg | 17.1 L/kg | 10.9 mL/min/kg | 46.7% | 200 nM | Dose-dependent effect | 1100 nM | 34% | Activity (Mus musculus [33]): Non-toxic; Activity (HT-29 [34]): Dose-dependent effect; AUC (Mus musculus [35]): 1.33 µM·h; Activity (HT-29 [36]): 111%; EC50 [23]: 72.8 nM; fraction unbound [24]: 0.052; fold change (FC) (HT-29 [25]): > 156; AUC [26]: 0.91 µM·h; fraction unbound [27]: 0.038; IC50 [29]: 2.5 nM; AUC [30]: 8.63 µM·h; F (Mus musculus [37]): 48.5%; clearance [32]: 30.8 mL/min/kg
